Values after ≈ are worked out from the molar mass of the structure shown.
Legend:
[1] = system: Mycobacterium tuberculosis; assay: Antimycobacterial activity against Mycobacterium tuberculosis H37Rv ATCC 25618 overexpressing ethR gene by colorimetric resazurin microtiter assay; format: functional
Method in brief: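 Resazurin colorimetric microtiter MIC in 7H9-ADC broth at 37°C, for H37Rv carrying ethR on pVV vector; ISO tested up to 40 μg/ml, the solubility limit.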

[2] = system: Mycobacterium tuberculosis; assay: Antimycobacterial activity against Mycobacterium tuberculosis MT1K ISO-R22 mutant expressing VV16 plasmid by colorimetric resazurin microtiter assay; format: functional
Method in brief: (§1)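 Resazurin colorimetric microtiter MIC in 7H9-ADC broth with 2% DMSO at 37°C; strains carry empty pVV16 or pVVethA complementation vector; ISO tested up to 40 μg/ml, highest soluble level.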

[3] = system: Mycobacterium tuberculosis; assay: Antimycobacterial activity against Mycobacterium tuberculosis MT1K ISO-R22 mutant overexpressing ethA gene by colorimetric resazurin microtiter assay; format: functional; method in brief: as §1
[4] = system: Mycobacterium tuberculosis; assay: Antimycobacterial activity against Mycobacterium tuberculosis MT1K ISO-R33 mutant expressing VV16 plasmid by colorimetric resazurin microtiter assay; format: functional; method in brief: as §1
[5] = system: Mycobacterium tuberculosis; assay: Antimycobacterial activity against Mycobacterium tuberculosis MT1K ISO-R33 mutant overexpressing ethA gene by colorimetric resazurin microtiter assay; format: functional; method in brief: as §1
[6] = system: Mycobacterium tuberculosis; assay: Ratio of MIC for wild-type Mycobacterium tuberculosis H37Rv expressing VV16 plasmid to MIC for Mycobacterium tuberculosis H37Rv overexpressing ethA gene; format: functional
Method in brief: (§2)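 Ratio of resazurin microtiter MICs in 7H9-ADC broth for H37Rv carrying pVVethR or pVVethA versus empty pVV16; ethA strain run at 32°C, ethR at 37°C.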

[7] = system: Mycobacterium tuberculosis; assay: Ratio of MIC for Mycobacterium tuberculosis H37Rv overexpressing ethR gene to MIC for wild-type Mycobacterium tuberculosis H37Rv expressing VV16 plasmid; format: functional; method in brief: as §2
[8] = system: Mycobacterium tuberculosis; assay: microbe, parasite or virus in culture; conditions: H37Rv ATCC 25618

CC(C)CCOc1ccc(NC(=S)Nc2ccc(OCCC(C)C)cc2)cc1 [TIOCARLIDE]
MIC [1]: > 40 µg/mL | MIC [2]: >40 µg/mL | MIC [3]: 5 µg/mL (≈ 12.5 µM) | MIC [4]: >40 µg/mL | MIC [5]: 5 µg/mL (≈ 12.5 µM) | fold change (FC) [6]: 2 | fold change (FC) [7]: 8 | MIC [8]: 2.5 µg/mL (≈ 6.24 µM)

— ChEMBL document CHEMBL1137655, “Isoxyl activation is required for bacteriostatic activity against Mycobacterium tuberculosis” (2007)
